Hits are enriched below; roughly 2.5% of the tested compounds scored in any of these assays.
Efflux pump inh = antifungal efflux pump inhibition, Nile Red retention; S. cerevisiae Candida pump triplex; inhibition, % at 10 µM; hit rate 0.44% among 330,000;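 active = plate passing quality check with inhibition over a set limit, or well fluorescence over plate mean plus 4 SD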;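 also: Nile Red retained in pooled yeast measured as flow cytometry median fluorescence; 0% = buffer negative control and 100% = Enniatin B positive control; higher means more Nile Red kept so more efflux inhibition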
ABCB1 block = human ABCB1 inhibition, ABCG2 as counter-screen. P08183. CCRF-Adr cells, JC-1 efflux, flow cytometry. inhibition, % at 6.6 µM. hit rate 0.067% among 190,000. AID 1326; in the data active = inhibition above about 40%;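 also: 0% = vehicle and 100% = reference inhibitor; higher value means more JC-1 retained so stronger ABCB1 efflux block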
MEKK2 WT-MEK5 = raises or lowers MEK5 binding to wildtype human MEKK2 PB1 domain. Q9Y2U5. bead flow cytometry, Alexa488-MEK5 binding to MEKK2 WT; actives lie on both sides. binding response (% of control), % at 10 µM. hit rate 1.1% among 290,000; in the data active = binding response below about 67% or above about 130%
MEKK3 PB1 HTS = MEKK3-MEK5 PB1 interaction, increase or decrease | binding response (% of control), % at 10 µM | Q99759 | AID 1529 | bead-based flow cytometry, Alexa488-MEK5 binding to MEKK3; actives lie on both sides; 0 = blocked by unlabeled MEK5, 100 = vehicle | hit rate 1.4% among 290,000;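 active = binding response more than 3 SD above or below the average of its plate-row segment, actives on both sides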;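 also: Alexa488 bead fluorescence after subtracting the streptavidin-only scavenger bead signal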
ABCG2 block = human ABCG2 inhibition, ABCB1 as counter-screen; Q9UNQ0; IgMXP3 cells, JC-1 efflux, flow cytometry; inhibition, % at 6.6 µM; hit rate 0.1% among 190,000;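 active = inhibition above 80%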;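 also: 0% = DMSO and 100% = nicardipine control wells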
Target sequence (Q9UNQ0 whole entry, looked up): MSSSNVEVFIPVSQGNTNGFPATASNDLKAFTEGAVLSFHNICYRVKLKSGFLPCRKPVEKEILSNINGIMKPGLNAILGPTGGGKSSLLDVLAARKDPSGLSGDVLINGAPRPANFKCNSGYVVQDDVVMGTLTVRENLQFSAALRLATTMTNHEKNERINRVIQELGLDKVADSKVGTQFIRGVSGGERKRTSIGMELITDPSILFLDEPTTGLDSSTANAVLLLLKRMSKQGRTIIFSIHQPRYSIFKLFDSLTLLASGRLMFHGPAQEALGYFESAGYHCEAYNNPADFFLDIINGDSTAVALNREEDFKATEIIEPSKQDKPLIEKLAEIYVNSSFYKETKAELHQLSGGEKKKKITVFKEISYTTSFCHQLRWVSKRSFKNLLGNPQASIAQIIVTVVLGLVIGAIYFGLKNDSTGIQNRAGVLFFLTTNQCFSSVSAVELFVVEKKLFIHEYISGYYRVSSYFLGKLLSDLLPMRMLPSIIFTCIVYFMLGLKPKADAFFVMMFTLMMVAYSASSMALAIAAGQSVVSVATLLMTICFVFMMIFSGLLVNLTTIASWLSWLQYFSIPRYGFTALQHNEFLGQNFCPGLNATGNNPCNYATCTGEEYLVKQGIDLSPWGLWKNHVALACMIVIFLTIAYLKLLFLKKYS
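Assay system – ABCG2 IgMXP3 and barcoded ABCB1 CCRF-Adr cell mix · Input – 3 million cells/mL in well · Reagent – JC-1 fluorescent substrate · Compound – single test compound dose, 6.6 µM final · Timing – 10 min exposure at 25 °C with rotation, no wash · Detection – flow cytometry of retained JC-1 fluorescence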
MEKK2mut PB1 HTS = signal of MEK5 binding to mutant human MEKK2 PB1 domain. bead flow cytometry, Alexa488-MEK5 binding to MEKK2 mutant. percent response, % at 10 µM. hit rate 0.35% among 290,000. AID 1530; in the data active = percent response above about 24%, passing the limit was not always enough
MEKK2wt confirm = raises or lowers MEK5 binding to wildtype human MEKK2, retest | shares compounds with MEKK3 PB1 HTS | bead flow cytometry, Alexa488-MEK5 binding to MEKK2 WT; actives lie on both sides | binding response (% of control), % at 10 µM | hit rate 2.4% among 5,900; in the data active = binding response below about 16% or above about 210%; inactive = in between
MEKK2mut-MEK5 = signal of MEK5 binding to mutant human MEKK2, retest. percent response, % at 10 µM. shares compounds with MEKK3 PB1 HTS. bead flow cytometry, Alexa488-MEK5 binding to MEKK2 mutant. hit rate 2% among 5,900; in the data active = percent response mostly above about 71%, no sharp cut-off; inactive = mostly below about 38%;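 also: higher means compound restores mutant binding toward wildtype level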
MEKK3 confirm = confirmation of inhibitors of MEK5 binding to human MEKK3; shares compounds with MEKK3 PB1 HTS; bead flow cytometry, Alexa488-MEK5 binding to MEKK3; stronger effect = lower value; binding response (% of control), % at 10 µM; hit rate 1.8% among 5,900; AID 1894;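 active = binding response below 72% of control, or above a set upper limit, though filed actives all read lower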;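 also: 100% = DMSO only wells and 0% = binding blocked by excess unlabeled MEK5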
Starred values were filed as active, the others as inactive; nt = not tested or not shown; [ ] = remark or other dose.

SMILES | Efflux pump inh | ABCB1 block | MEKK2 WT-MEK5 | MEKK3 PB1 HTS | ABCG2 block | MEKK2mut PB1 HTS | MEKK2wt confirm | MEKK2mut-MEK5 | MEKK3 confirm
Nn1c(SCC(=O)Nc2ccc(N3CCOCC3)cc2)nnc1-c1ccccc1F | -0.2 | nt | nt | nt | nt | nt | nt | nt | nt
COc1ccc(C2=NN(S(C)(=O)=O)C(c3ccc4nccnc4c3)C2)cc1 (stereo not drawn) | -0.1 | 2.0 | nt | 1.0*[inhibitor] | 11.3 | -3.0 | 98.0 | 1.0 | 99.0
C#CCOCCOCCOCCNc1nc(N2CCN(C(=O)[C@H]([C@@H](C)CC)n3cc([C@@H](N)CC(C)C)nn3)CC2)nc(N2CCN(C(=O)[C@H]([C@@H](C)CC)n3cc([C@@H](N)CC(C)C)nn3)CC2)n1 | 0.2 | -0.2 | 223.0* | 116.0 | -0.7 | 87.0* | 180.0 | 45.0 | 104.0
COc1ccc(C2c3c(ncn(CCN4CCOCC4)c3=N)Oc3ccc4ccccc4c32)cc1 (stereo not drawn) | 0.1 | 0.0 | 165.0* | 102.0 | -0.8 | 7.0 | 127.0 | 23.0 | 103.0
Brc1ccc(N=C/C=C/C=C/Nc2ccc(Br)cc2)cc1 | 0.2 | 0.4 | 38.0* | 46.0*[inhibitor] | 1.2 | 140.0* | 48.0 | -30.0 | 64.0*
Cc1cc(C)n2nc(SCC(=O)N3CCCC(C)C3)nc2n1 (stereo not drawn) | 0.2 | nt | nt | nt | nt | nt | nt | nt | nt
COc1c(/C=N/NC(=O)c2ccccc2O)c(CCN(C)C(C)=O)cc2c1OCO2 | 0.2 | 1.4 | 100.0 | 134.0* | 15.1 | -1.0 | 105.0 | 7.0 | 98.0
O=c1c2ccccc2c(C=Nc2ccc(Cl)cn2)c(O)n1-c1cc(Cl)ccc1N1CCOCC1 | 0.4* | 1.3 | 2.0*[inhibitor] | 2.0*[inhibitor] | 0.8 | -46.0 | 84.0 | -5.0 | 97.0
NC(=O)Cn1nnc(-c2ccc(NC(=O)c3ccc(F)cc3)cc2)n1 | -0.4 | 0.1 | 102.0 | 103.0 | 5.8 | 0.0 | nt | nt | nt
O=C(Nc1ccc(Cl)cc1)Nc1ccc2c(c1)N1CCN=C1S2 | 0.0 | -0.2 | 141.0* | 100.0 | -0.9 | 14.0 | 143.0 | 27.0 | 104.0
CCCn1nnc(NC(=S)NC(=O)/C=C/c2ccco2)n1 | 0.3 | nt | 107.0 | 105.0 | nt | 9.0 | nt | nt | nt
O=C(COC(=O)c1ccccc1SCC(=O)NC1CCS(=O)(=O)C1)NC1CCS(=O)(=O)C1 (stereo not drawn) | -0.1 | -0.6 | 1.0*[inhibitor] | 2.0*[inhibitor] | -1.1 | -60.0 | 91.0 | -9.0 | 86.0
Nc1[nH]n(-c2ccccc2)c(=O)c1N=Nc1ccc2c(c1)OCO2 | -0.1 | nt | 92.0 | 84.0 | nt | -8.0 | nt | nt | nt
CCOC(=O)c1c(NC(=O)Cn2cnc([N+](=O)[O-])n2)sc2c1CCCC2 | -0.3 | 2.0 | 103.0 | 130.0* | 24.8 | 4.0 | 99.0 | 3.0 | 103.0
COc1ccccc1-c1ccc(SCc2ccccc2)nn1 | -0.1 | 0.9 | 79.0 | 73.0*[inhibitor] | 3.9 | -3.0 | 98.0 | -3.0 | 101.0
COc1ccc(CCN2C(=O)C(Oc3ccccc3C)C2c2ccc3c(c2)OCO3)cc1OC (stereo not drawn) | -0.2 | 10.9 | 100.0 | 100.0 | 25.6 | 3.0 | nt | nt | nt
O=C(CCCCCN1C(=O)c2ccccc2C1=O)Nc1ccc(F)cc1 | 0.0 | 1.2 | 110.0 | 131.0* | 8.5 | 1.0 | 96.0 | -2.0 | 98.0
CCOC(=O)C(=NC1CCS(=O)(=O)C1)NNc1cc(Cl)ccc1Cl (stereo not drawn) | -0.1 | nt | 92.0 | 91.0 | nt | 1.0 | nt | nt | nt
CC(=O)OC(C(=O)NC1CCCCC1)c1ccncc1 (stereo not drawn) | -0.1 | -0.1 | 83.0 | 75.0*[inhibitor] | 31.4 | -15.0 | 98.0 | -5.0 | 101.0
COc1ccc(CNC(=O)C/C(C)=N/NC(=O)c2ccc(OC)cc2OC)cc1 | 0.3 | nt | 91.0 | 97.0 | nt | -4.0 | nt | nt | nt
CCOC(=O)N1CCN(C(=O)/C(=C/c2ccc(Br)cc2)NC(=O)c2ccc(OC)cc2)CC1 | -0.9 | 3.7 | 100.0 | 100.0 | 10.2 | 1.0 | nt | nt | nt
Cn1c(CC(=O)Nc2ccccc2)c(Sc2ccccc2)c2ccccc21 | 0.0 | -0.4 | 121.0 | 139.0* | -1.3 | 2.0 | 108.0 | -6.0 | 104.0
Cc1ccc(-n2ncc(C(=O)Nc3cc(Cl)ccc3Cl)c2C2CCNCC2)cc1 | -0.3 | 2.3 | 105.0 | 97.0 | 37.0 | -3.0 | nt | nt | nt

Bioassay records from PubChem BioAssay.
